Data: ChEMBL document CHEMBL1142297, “2,6-Diaryl-4-phenacylaminopyrimidines as potent and selective adenosine A(2A) antagonists with reduced hERG liability” (Bioorg Med Chem Lett, 2008)
Converted amounts (≈) assume the structure as drawn.

Columns and labels:
Cytochrome P450 3A4 = Cytochrome P450 3A4 (Homo sapiens, UniProt P08684); assay: Inhibition of CYP3A4; assay type: ADME
Summary of the method: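 Recombinant CYP3A4 in microsomes from transfected cells expressing only that isoform, with the fluorescent substrate BFC; ketoconazole as positive control. IC50 determined; compounds with IC50 < 30 µM run in two or three experiments.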

Adenosine receptor A2a [1] = target: T1, Adenosine receptor A2a (Homo sapiens, UniProt P29274); assay: Displacement of [3H]ZM241385 from human adenosine A2A receptor expressed in HEK293 cells; assay type: cell-based
T1 sequence (P29274 whole entry): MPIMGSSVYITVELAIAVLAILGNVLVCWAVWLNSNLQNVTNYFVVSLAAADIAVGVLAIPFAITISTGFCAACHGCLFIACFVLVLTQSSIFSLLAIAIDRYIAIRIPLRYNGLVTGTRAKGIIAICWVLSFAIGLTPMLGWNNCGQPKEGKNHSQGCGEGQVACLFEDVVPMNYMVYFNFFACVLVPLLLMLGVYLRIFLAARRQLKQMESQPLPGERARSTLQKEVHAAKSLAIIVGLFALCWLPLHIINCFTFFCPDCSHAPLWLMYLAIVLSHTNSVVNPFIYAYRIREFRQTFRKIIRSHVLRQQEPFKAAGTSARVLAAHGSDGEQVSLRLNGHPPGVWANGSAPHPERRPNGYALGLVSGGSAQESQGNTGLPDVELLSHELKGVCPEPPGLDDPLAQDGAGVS

Homo sapiens = organism: Homo sapiens; assay: Selectivity for human adenosine A2A receptor over human adenosine A1 receptor
Summary of the method: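 Ki ratio from radioligand displacement in HEK293 cells expressing human receptors. A2A uses [3H]-ZM241385 and A1 uses [3H]-DPCPX. A standard antagonist is included on each plate. Geometric means of 3–6 independent experiments, SD ≤20%.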

[2] = Metabolic stability in human liver microsomes; assay type: ADME, Microsome
Cytochrome P450 2D6 = Cytochrome P450 2D6 (Homo sapiens, UniProt P10635); assay: Inhibition of CYP2D6; assay type: ADME
Chain of Cytochrome P450 2D6 (P10635 whole entry): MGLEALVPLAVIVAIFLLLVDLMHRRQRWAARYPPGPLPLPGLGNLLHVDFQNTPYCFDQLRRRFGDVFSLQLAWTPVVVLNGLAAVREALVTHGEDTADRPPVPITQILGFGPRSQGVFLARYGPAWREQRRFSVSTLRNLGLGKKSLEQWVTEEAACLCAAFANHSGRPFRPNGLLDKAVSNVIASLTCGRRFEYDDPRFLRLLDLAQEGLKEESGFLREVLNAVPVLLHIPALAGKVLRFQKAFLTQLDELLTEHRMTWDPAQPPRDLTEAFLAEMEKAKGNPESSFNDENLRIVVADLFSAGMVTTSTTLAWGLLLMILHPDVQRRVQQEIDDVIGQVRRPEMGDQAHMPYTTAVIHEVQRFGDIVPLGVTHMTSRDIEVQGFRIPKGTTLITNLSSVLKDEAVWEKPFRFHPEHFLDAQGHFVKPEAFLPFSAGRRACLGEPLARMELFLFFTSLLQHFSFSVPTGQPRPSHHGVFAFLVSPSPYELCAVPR
Summary of the method: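 Recombinant CYP2D6 in microsomes from transfected cells, with the fluorescent substrate AMMC; quinidine as positive control. IC50 determined; compounds with IC50 < 30 μM assayed in two or three experiments.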

[3] = target: Voltage-gated inwardly rectifying potassium channel KCNH2 (Homo sapiens, UniProt Q12809); assay: Inhibition of human ERG expressed in HEK cells assessed as effect on electric current by patch clamp assay; assay type: cell-based, HEK293
Chain of Voltage-gated inwardly rectifying potassium channel KCNH2 (Q12809 whole entry): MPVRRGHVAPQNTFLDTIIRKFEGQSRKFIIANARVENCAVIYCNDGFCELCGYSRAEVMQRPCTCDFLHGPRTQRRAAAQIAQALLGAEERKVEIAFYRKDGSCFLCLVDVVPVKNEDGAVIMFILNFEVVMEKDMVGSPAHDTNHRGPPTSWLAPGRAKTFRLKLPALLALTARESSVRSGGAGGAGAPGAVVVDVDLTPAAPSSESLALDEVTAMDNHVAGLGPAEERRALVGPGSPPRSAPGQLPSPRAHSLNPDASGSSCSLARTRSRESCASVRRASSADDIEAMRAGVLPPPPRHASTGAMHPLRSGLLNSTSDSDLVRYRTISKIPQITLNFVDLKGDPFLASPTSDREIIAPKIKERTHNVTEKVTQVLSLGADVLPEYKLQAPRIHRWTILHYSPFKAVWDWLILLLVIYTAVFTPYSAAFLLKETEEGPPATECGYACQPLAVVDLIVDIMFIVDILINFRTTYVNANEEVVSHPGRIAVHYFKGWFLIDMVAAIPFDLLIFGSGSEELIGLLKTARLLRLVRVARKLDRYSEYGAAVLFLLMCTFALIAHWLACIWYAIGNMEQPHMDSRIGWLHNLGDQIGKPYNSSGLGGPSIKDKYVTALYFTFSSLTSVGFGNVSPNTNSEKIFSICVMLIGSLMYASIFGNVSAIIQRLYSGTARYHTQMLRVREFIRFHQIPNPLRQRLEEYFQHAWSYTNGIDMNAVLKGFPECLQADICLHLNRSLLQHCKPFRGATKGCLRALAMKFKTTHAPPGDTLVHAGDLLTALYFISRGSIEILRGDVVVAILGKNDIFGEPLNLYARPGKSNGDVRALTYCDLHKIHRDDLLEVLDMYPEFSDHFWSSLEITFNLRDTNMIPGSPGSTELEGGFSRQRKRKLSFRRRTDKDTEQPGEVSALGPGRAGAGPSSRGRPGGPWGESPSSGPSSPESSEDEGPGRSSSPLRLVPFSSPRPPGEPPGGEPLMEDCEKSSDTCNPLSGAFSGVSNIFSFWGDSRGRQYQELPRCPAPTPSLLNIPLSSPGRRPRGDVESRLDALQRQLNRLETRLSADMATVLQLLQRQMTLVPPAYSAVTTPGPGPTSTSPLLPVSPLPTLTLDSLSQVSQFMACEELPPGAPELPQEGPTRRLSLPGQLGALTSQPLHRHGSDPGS
Summary of the method: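 hERG potassium current was recorded by patch clamp in a HEK cell line stably carrying hERG. Each compound was applied at six concentrations (0.1 nM, 1 nM, 10 nM, 100 nM, 1 μM, 10 μM), and its effect on current was read at the end of a 5-min application. Cisapride (30 nM) served as positive control.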

[4] = Solubility in buffer solution at pH 2; assay type: physicochemical
Summary of the method: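 About 1 mg of solid is weighed into pH 2.00 buffer solution, sonicated 10 min, shaken overnight and centrifuged. The supernatant is quantified by HPLC against a standard curve of known dilutions of authentic sample.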

Adenosine receptor A2a [5] = target: T1, Adenosine receptor A2a; assay: Antagonist activity at human adenosine A2A receptor expressed in HEK293 cells by cAMP assay; assay type: functional, cell-based

Chain of Cytochrome P450 3A4 (P08684 whole entry, canonical isoform): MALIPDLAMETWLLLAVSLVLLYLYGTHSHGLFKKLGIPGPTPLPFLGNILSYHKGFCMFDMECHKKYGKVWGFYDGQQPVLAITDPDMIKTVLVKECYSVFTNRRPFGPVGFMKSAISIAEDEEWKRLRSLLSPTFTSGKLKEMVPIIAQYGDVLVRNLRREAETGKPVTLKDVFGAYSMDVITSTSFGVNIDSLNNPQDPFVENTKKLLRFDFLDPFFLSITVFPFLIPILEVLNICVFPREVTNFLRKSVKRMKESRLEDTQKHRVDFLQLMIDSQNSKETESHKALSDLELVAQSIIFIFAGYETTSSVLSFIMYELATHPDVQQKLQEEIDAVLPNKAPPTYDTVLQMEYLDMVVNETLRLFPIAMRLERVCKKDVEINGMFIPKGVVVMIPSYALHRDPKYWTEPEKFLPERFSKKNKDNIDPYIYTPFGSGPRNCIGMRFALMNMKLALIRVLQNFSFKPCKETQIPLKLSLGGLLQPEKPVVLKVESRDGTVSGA

Structure (SMILES) | IC50 (Cytochrome P450 3A4) [nM] | Ki (Adenosine receptor A2a [1]) [nM] | Selectivity ratio (Homo sapiens) | other results
Cc1cc(C)cc(CC(=O)Nc2cc(-n3nc(C)cc3C)nc(-c3ccccn3)n2)c1 | > 10000 | 3 | 186 | CLint scaled [2]: 113 mL/min/kg
Cc1cc(C)n(-c2cc(NC(=O)Cc3ccc(N(C)C)cc3)nc(-c3ccc(C)o3)n2)n1 | – | 2 | 162 | –
COc1ccc(CC(=O)Nc2cc(-n3nc(C)cc3C)nc(-c3ccc(C)o3)n2)cc1 | – | 4 | 61 | –
Cc1cc(C)n(-c2cc(NC(=O)Cc3cc(F)cc(F)c3)nc(-c3ccc(C)o3)n2)n1 | – | 5 | 126 | –
Cc1cc(C)n(-c2cc(NC(=O)Cc3ccc(F)c(F)c3)nc(-c3ccc(C)o3)n2)n1 | – | 5 | 152 | –
COc1ccc(CC(=O)Nc2cc(-n3nc(C)cc3C)nc(-c3ccccn3)n2)cc1 | 1800 | 1 | 66 | –
CCOc1ccc(CC(=O)Nc2cc(-n3nc(C)cc3C)nc(-c3ccccn3)n2)cc1OC | 7000 | 1 | 257 | CLint scaled [2]: 47 mL/min/kg
COc1ccc(CC(=O)Nc2cc(-n3nc(C)cc3C)nc(-c3ccc(C)o3)n2)cc1C | – | 3 | 411 | –
Cc1cc(C)n(-c2cc(NC(=O)Cc3ccc(CN4CCOCC4)cc3)nc(-c3ccc(C)o3)n2)n1 | – | 0.8 | 179 | –
COc1cc(CC(=O)Nc2cc(-n3nc(C)cc3C)nc(-c3ccc(C)o3)n2)cc(OC)c1 | > 5000 | 2 | 487 | IC50 (Cytochrome P450 2D6): > 5000 nM; IC50 [3]: > 3000 nM; solubility [4]: < 100 µg/mL; CLint scaled [2]: 78 mL/min/kg
COc1ccc(CC(=O)Nc2cc(-n3nc(C)cc3C)nc(-c3ccc(C)o3)n2)cc1OC | – | 2 | 180 | –
Cc1cc(C)n(-c2cc(NC(=O)Cc3ccc(S(C)(=O)=O)cc3)nc(-c3ccccn3)n2)n1 | > 10000 | 1 | 148 | solubility [4]: 500 µg/mL (≈ 1080 µM); CLint scaled [2]: 7 mL/min/kg; IC50 (Adenosine receptor A2a [5]): 100 nM
Cc1cc(C)n(-c2cc(NC(=O)Cc3ccc(CN(C)C)cc3)nc(-c3ccc(C)o3)n2)n1 | – | 0.2 | 80 | –
COc1ccc(CC(=O)Nc2cc(-c3nccs3)nc(-c3ccc(C)o3)n2)cc1 | – | 6 | 12 | –
COc1ccc(CC(=O)Nc2cc(-n3cccn3)nc(-c3ccc(C)o3)n2)cc1 | – | 10 | 12 | –
COc1cc(CC(=O)Nc2cc(-n3nc(C)cc3C)nc(-c3ccccn3)n2)cc(OC)c1 | 1300 | 1 | 477 | –
Cc1cc(C)n(-c2cc(NC(=O)Cc3ccc(NS(C)(=O)=O)cc3)nc(-c3ccc(C)o3)n2)n1 | – | 5 | 90 | –
COc1ccc(CC(=O)Nc2cc(-c3nccs3)nc(-c3ccccn3)n2)cc1 | – | 1 | 18 | –
COc1ccc(CC(=O)Nc2cc(-n3nc(C)cc3C)nc(-c3ccc(C)o3)n2)cc1F | – | 3 | 129 | –
